Experimental data: ChEMBL document CHEMBL4257453, “Identification of karanjin isolated from the Indian beech tree as a potent CYP1 enzyme inhibitor with cellular efficacy via screening of a natural product repository” (Medchemcomm, 2018)

What was measured:
[1] = biological target: T1, CYP1A1 (Homo sapiens, UniProt P04798); assay: Inhibition of recombinant human CYP1A1 expressed in baker's yeast-derived microsomes (Sacchrosomes) at 10 uM using 7-ethoxyresorufin substrate by EROD assay relative to control; conditions: probe 7-ethoxyresorufin
T1 sequence (P04798 whole entry): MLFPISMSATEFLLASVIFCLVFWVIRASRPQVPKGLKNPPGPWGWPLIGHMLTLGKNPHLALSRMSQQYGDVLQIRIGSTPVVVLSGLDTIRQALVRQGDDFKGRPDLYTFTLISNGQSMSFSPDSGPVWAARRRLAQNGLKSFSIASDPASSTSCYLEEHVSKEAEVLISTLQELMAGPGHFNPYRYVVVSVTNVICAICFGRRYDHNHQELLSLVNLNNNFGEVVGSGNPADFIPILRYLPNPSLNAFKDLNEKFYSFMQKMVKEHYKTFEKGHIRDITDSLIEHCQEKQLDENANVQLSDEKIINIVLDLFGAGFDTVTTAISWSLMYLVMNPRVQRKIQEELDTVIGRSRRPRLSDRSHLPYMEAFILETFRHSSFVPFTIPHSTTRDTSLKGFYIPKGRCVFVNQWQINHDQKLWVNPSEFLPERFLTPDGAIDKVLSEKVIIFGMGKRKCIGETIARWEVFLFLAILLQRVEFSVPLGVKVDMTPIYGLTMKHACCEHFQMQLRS
How it was run: (§1)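 Yeast microsomes carrying recombinant CYP (Sacchrosomes). Substrates per isoform are 7-ethoxyresorufin, 3-cyano-7-ethoxycoumarin, EOMCC or dibenzylfluorescein, read as endpoint fluorescence. Background from compound-only wells without enzyme is subtracted. Independent triplicate runs; α-naphthoflavone positive control.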

[2] = biological target: CYP2D6 (Homo sapiens, UniProt P10635); assay: Inhibition of recombinant human CYP2D6 expressed in baker's yeast-derived microsomes (Sacchrosomes) at 10 uM using 7-ethoxy-methyloxy-3-cyanocoumarin substrate by EROD assay relative to control; type: ADME; conditions: probe 7-ethoxy-methyloxy-3-cyanocoumarin
CYP2D6, sequence (P10635 whole entry): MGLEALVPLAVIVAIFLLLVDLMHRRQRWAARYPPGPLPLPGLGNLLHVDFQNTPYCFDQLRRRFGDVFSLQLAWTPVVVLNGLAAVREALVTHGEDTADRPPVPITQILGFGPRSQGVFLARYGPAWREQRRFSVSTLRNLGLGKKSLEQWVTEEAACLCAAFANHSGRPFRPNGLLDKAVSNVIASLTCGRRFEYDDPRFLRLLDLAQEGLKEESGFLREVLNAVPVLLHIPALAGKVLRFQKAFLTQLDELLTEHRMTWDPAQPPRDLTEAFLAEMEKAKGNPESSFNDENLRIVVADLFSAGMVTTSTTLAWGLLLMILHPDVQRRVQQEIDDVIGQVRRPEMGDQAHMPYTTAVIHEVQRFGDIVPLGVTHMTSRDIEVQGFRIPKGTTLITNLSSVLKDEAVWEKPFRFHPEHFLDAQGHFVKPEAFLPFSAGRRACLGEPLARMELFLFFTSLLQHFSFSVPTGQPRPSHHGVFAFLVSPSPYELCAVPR
How it was run: as §1, with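 “(Sacchrosomes). […]” for “(Sacchrosomes).”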

[3] = biological target: T2, CYP1B1 (Homo sapiens, UniProt Q16678); assay: Inhibition of recombinant human CYP1B1 expressed in baker's yeast-derived microsomes (Sacchrosomes) at 10 uM using 7-ethoxyresorufin substrate by EROD assay relative to control; type: ADME; conditions: probe 7-ethoxyresorufin
T2 sequence (Q16678 whole entry): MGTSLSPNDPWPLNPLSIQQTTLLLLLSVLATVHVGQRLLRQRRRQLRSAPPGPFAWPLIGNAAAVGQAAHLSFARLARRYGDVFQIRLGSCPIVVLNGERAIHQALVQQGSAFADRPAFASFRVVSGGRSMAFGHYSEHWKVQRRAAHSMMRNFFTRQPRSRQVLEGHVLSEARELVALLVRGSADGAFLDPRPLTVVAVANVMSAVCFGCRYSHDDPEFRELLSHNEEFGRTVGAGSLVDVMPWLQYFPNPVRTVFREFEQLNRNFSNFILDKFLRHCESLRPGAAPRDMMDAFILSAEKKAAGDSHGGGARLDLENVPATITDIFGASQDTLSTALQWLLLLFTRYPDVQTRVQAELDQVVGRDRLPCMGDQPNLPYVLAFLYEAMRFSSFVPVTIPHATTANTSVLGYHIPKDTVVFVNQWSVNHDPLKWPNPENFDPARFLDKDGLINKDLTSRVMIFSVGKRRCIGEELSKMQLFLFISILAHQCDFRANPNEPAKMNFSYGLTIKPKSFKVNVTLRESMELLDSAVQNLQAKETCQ
How it was run: as §1, with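 “(Sacchrosomes). […]” for “(Sacchrosomes).”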

[4] = biological target: CYP2C9 (Homo sapiens, UniProt P11712); assay: Inhibition of recombinant human CYP2C9 expressed in baker's yeast-derived microsomes (Sacchrosomes) at 10 uM using 3-cyano-7-ethoxycoumarin substrate by EROD assay relative to control; type: ADME; conditions: probe 3-cyano-7-ethoxycoumarin
CYP2C9, sequence (P11712 whole entry): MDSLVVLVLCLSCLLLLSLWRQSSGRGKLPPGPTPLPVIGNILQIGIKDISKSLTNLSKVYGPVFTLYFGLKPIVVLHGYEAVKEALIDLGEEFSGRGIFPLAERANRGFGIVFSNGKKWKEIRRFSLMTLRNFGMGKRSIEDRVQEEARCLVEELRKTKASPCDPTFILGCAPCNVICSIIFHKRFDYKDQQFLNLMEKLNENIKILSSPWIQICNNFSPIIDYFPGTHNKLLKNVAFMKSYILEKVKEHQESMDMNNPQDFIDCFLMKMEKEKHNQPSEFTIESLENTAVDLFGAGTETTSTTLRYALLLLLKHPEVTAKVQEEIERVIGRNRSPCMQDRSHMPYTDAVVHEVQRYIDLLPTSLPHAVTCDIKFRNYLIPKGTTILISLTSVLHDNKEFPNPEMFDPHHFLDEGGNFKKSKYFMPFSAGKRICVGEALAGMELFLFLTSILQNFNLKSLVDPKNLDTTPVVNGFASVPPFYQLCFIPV
How it was run: as §1, with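 “(Sacchrosomes). […]” for “(Sacchrosomes).”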

[5] = biological target: CYP2C19 (Homo sapiens, UniProt P33261); assay: Inhibition of recombinant human CYP2C19 expressed in baker's yeast-derived microsomes (Sacchrosomes) at 10 uM using 3-cyano-7-ethoxycoumarin substrate by EROD assay relative to control; type: ADME; conditions: probe 3-cyano-7-ethoxycoumarin
CYP2C19, sequence (P33261 whole entry): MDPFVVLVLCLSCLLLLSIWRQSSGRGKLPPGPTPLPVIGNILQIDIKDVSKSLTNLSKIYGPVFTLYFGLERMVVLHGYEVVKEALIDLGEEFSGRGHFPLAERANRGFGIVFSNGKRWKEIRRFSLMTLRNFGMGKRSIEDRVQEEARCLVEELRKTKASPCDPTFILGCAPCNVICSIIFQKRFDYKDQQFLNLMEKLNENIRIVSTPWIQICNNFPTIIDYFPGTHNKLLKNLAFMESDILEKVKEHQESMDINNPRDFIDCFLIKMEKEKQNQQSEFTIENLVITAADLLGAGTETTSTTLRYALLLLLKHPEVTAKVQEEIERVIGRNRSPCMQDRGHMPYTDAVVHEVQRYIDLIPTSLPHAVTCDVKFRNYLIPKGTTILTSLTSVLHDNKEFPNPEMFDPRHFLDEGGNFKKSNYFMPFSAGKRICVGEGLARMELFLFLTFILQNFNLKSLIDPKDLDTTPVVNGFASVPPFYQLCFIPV
How it was run: as §1, with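 “(Sacchrosomes). […]” for “(Sacchrosomes).”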

[6] = biological target: CYP3A4 (Homo sapiens, UniProt P08684); assay: Inhibition of recombinant human CYP3A4 expressed in baker's yeast-derived microsomes (Sacchrosomes) at 10 uM using dibenzylfluorescein substrate by EROD assay relative to control; type: ADME; conditions: probe dibenzylfluorescein
CYP3A4, sequence (P08684 whole entry): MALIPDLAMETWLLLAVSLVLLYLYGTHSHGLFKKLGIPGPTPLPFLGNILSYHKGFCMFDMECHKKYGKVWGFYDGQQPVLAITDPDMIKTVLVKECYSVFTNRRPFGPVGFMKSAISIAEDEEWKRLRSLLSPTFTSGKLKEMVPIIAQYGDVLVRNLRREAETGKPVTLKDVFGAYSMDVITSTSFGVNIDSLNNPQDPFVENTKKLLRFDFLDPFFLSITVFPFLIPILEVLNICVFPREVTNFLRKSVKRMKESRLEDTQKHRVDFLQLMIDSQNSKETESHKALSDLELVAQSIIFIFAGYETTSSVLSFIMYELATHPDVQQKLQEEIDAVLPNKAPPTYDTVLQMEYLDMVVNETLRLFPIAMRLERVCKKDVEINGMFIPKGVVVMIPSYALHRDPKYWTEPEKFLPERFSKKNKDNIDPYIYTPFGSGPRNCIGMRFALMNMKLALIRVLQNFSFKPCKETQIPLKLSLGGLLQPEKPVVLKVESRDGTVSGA
How it was run: as §1, with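 “(Sacchrosomes). […]” for “(Sacchrosomes).”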

Compound | inhibition at 10 µM [1] [%] | other results
CC1=C(CO)C(=O)O[C@@H]([C@@H](C)[C@H]2CC[C@H]3[C@@H]4C[C@H]5O[C@]56[C@@H](O)C=CC(=O)[C@]6(C)[C@H]4CC[C@]23C)C1 [WITHAFERIN A] | 50 | –
COc1ccc2cc3[n+](cc2c1OC)CCc1cc2c(cc1-3)OCO2 [BERBERINE CHLORIDE] | 48 | –
Cc1c(O)c2c(c(C(=O)/C=C/c3ccccc3)c1O)OC(C)(C)C=C2 | 52 | –
CC(C)=CCOc1c2occc2cc2ccc(=O)oc12 [PENTOSALEN] | 71 | –
COc1cc2ccc(=O)oc2c2ccoc12 [SPHONDIN] | 67 | –
O=C(/C=C/C=C/c1ccc2c(c1)OCO2)N1CCCCC1 [PIPERINE] | 42 | –
CCOc1c2occc2cc2ccc(=O)oc12 | 89 | –
CC1(C)O[C@H]1COc1c2ccoc2cc2oc(=O)ccc12 [OXYPEUCEDANIN] | 56 | –
O=c1cc(-c2ccccc2)oc2c1ccc1ccccc12 [ALPHA-NAPHTHOFLAVONE] | – | inhibition at 10 µM [2]: 5%; inhibition at 10 µM [3]: 96%; inhibition at 10 µM [4]: 10%; inhibition at 10 µM [5]: 9%; inhibition at 10 µM [6]: 6%
O=c1cc(-c2ccc(O)cc2)oc2c([C@@H]3O[C@H](CO)[C@@H](O)[C@H](O)[C@H]3O)c(O)cc(O)c12 [VITEXIN] | 42 | –
COc1ccc2ccc(=O)oc2c1CC=C(C)C [OSTHOLE] | 34 | –
CC(C)(O)C(O)COc1c2occc2cc2ccc(=O)oc12 (stereo not given) | 72 | –
O=c1ccc2cc3ccoc3cc2o1 [PSORALEN] | 69 | –
COc1c(O)cc2oc(-c3ccc(O)cc3)cc(=O)c2c1O [HISPIDULIN] | 86 | –
C=CCOc1cc(OCC=C)c2ccc(=O)oc2c1 | 69 | –
O=c1ccc2ccc3occc3c2o1 [ANGELICIN] | 80 | –
